The source made the active and inactive calls. The rule behind the calls is not given here.
Experiments:
Calf thymus DNA [1] = assay: Binding affinity to calf thymus DNA assessed as dissociation constant by fluorescence based analysis; assay type: nucleic-acid assay, Bos taurus
How it was run: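 Fluorescence titration: compound at 20 μM in PBS pH 7.4, calf thymus DNA added in 10 μM steps until emission plateaued (~60 μM). Excitation 345 nm, emission 350–650 nm. KD obtained by fitting a one-site total saturation binding model (nonspecific binding proportional to ligand). Triplicate independent samples.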

Calf thymus DNA [2] = assay: Binding affinity to calf thymus DNA assessed as reduction in absorbance spectra at 20 uM by fluorescence based analysis; assay type: nucleic-acid assay; conditions: Bos taurus
Calf thymus DNA [3] = assay: Binding affinity to calf thymus DNA assessed as red shift in absorbance spectra at 20 uM by fluorescence based analysis; assay type: nucleic-acid assay; conditions: Bos taurus
[4] = Drug localization in cytosol of human MCF7 cells assessed as increase in bright green fluorescence of wintergreen excitation at 2 uM incubated for 1 hr in dark by EGFP filter based analysis; assay type: ADME, subcellular
MCF7 [5] = assay: Photorelease activity in human MCF7 cells assessed as 3-bromo-2-(4-carbamimidoylphenyl)-1H-indole-6-carboxamidine release by measuring bright cyan fluorescence in nucleus at 3 uM incubated for 1 hr followed by illumination with 1.6 J/cm^2 for 10 mins by DAPI filter based analysis; assay type: ADME, cell-based; conditions: mcf7, 1.167 h, time 70 min
How it was run: (§1)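 MCF7 cells given compound (3 μM) for 1 h, washed once with PBS, imaged. DAPI filter set (ex 350–405, em 415–470 nm) used for Br-DAPI cyan signal; EGFP filter set (ex 450–495, em 500–550 nm) used for WinterGreen green signal. Cells imaged dark, then after 480 nm illumination (10 min, 1.6 J cm⁻²).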

MCF7 [6] = assay: Photorelease activity in human MCF7 cells assessed as wintergreen release by measuring bright green fluorescence in nucleus at 3 uM incubated for 1 hr followed by illumination with 1.6 J/cm^2 for 10 mins by EGFP filter based analysis; assay type: ADME, cell-based; conditions: mcf7, 1.167 h, time 70 min; how it was run: as §1
[7] = (§2) Stability of compound in human A549 cells assessed as esterase-mediated 3-bromo-2-(4-carbamimidoylphenyl)-1H-indole-6-carboxamidine release by measuring cyan fluorescence at 2 uM incubated for 1 hr followed by compound washout and further incubated for 1 hr on heated microscopic stage by DAPI filter based fluorescence analysis; assay type: ADME, cell-based; conditions: a549, 1 h
How it was run: (§3)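 Cells incubated with compound (2 μM) for 1 h, washed once with PBS, then kept a further 1 h in the dark on a heated microscope stage. Nuclear cyan fluorescence imaged with the DAPI filter set at 0 h and 2 h time points.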

[8] = as §2, with “HeLa” for “A549”; assay type: ADME, cell-based; how it was run: as §3
[9] = Induction of ROS production in PBS at pH 7.4 at 1 uM irradiated with 480 nm 2.3 J/cm^2 light for 15 mins with 8 J/cm^2 UV irradiation for 5 mins by DCFH2-DA probe based analysis; assay type: functional; conditions: time 20.0 min
MCF7 [10] = assay: Induction of ROS production in human MCF7 cells at 2 uM incubated for 1 hr in dark followed by irradiation with 480 nm 2.3 J/cm^2 light for 15 mins with 8 J/cm^2 UV irradiation for 5 mins by DCFH2-DA probe based analysis; assay type: functional, cell-based; conditions: time 80.0 min
How it was run: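 MCF7 cells incubated with compound (2 μM) 1 h in the dark, washed, loaded with 10 μM DCFH2DA for 30 min, washed. DCF green fluorescence imaged after 480 nm illumination (15 min, 2.3 J cm⁻²), then after added 365 nm UV (5 min, 8.0 J cm⁻²). Mean fluorescence intensity quantified.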

DNA = assay: Induction of DNA (unknown origin) damage in PBS at pH 7.4 assessed as double strand breaks by measuring elimination of intact DNA at 10 uM irradiated with 480 nm 2.3 J/cm^2 light for 15 mins with 8 J/cm^2 UV irradiation for 5 mins by ethidium bromide staining based agarose gel electrophoresis; assay type: nucleic-acid assay; conditions: time 20.0 min
How it was run: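 Plasmid dsDNA (70 ng pCMV-PARP1-3xFlag-WT, 7146 bp) in PBS pH 7.4 with compound at 10 μM. Illumination: 480 nm for 15 min (2.3 J cm⁻²), then UV 365 nm lamp for 5 min (8.0 J cm⁻²). Samples denatured, run on 1% agarose gel with ethidium bromide. n = 2.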

MCF7 [11] = assay: Photocytotoxicity against human MCF7 cells assessed as reduction in cell viability incubated for 1 hr under dark condition followed by washout and measured after 24 hrs by MTT assay; assay type: functional
How it was run: (§4)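 Cells (MCF7, A549, HeLa) incubated 1 h with compound (BB probes 0–32 μM, Br-DAPI 0–64 μM) and washed once. Light arms: 480 nm (15 min, 2.3 J cm⁻²) with or without UV (5 min, 8.0 J cm⁻²), or UV only; dark controls unilluminated. Cells kept overnight in growth medium, then MTT read 24 h post-treatment. CC50 taken relative to untreated cells. n = 3.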

MCF7 [12] = assay: Photocytotoxicity against human MCF7 cells assessed as reduction in cell viability incubated for 1 hr followed by washout and irradiation with 480 nm 2.3 J/cm^2 light for 15 mins with 8 J/cm^2 UV irradiation for 5 mins and measured after 24 hrs by MTT assay; assay type: functional; conditions: MCF7, light or radiation study; how it was run: as §4
MCF7 [13] = assay: (§5) Photocytotoxicity against human MCF7 cells cultured as […] spheroids assessed as cell death by measuring increase in green fluorescence at 10 uM incubated for 1 hr followed by washout and irradiation with 480 nm 2.3 J/cm^2 light for 15 mins with 8 J/cm^2 UV irradiation for 5 mins and incubated overnight by cell viability imaging kit based assay; assay type: functional
How it was run: (§6)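 MCF7 spheroids (~300 μm) grown in ultralow-attachment plates. Compound added to medium at 10 μM final for 1 h, then illuminated: 480 nm (15 min, 2.3 J cm⁻²), 480 nm plus UV (5 min, 8.0 J cm⁻²), or UV only. After overnight incubation, stained with a live/dead imaging kit; dead-cell green mean intensity and spheroid diameter assessed.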

MCF7 [14] = assay: as §5, with “tumor spheroid shrinkage” for “cell death by measuring increase in green fluorescence”; assay type: functional; how it was run: as §6
Calf thymus DNA [15] = assay: Binding affinity to calf thymus DNA assessed as fold change in fluorescence quenching of 3-bromo-2-(4-carbamimidoylphenyl)-1H-indole-6-carboxamidine; assay type: nucleic-acid assay; conditions: Bos taurus
[16] = Photorelease activity in PBS at pH 7.4 assessed as 3-bromo-2-(4-carbamimidoylphenyl)-1H-indole-6-carboxamidine release by measuring increase in fluorescence intensity at 50 uM in presence of CT-DNA incubated for 3 hrs under dark condition by RP-HPLC analysis; assay type: functional
How it was run: (§7)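 Samples at 50 μM in PBS pH 7.4 were either kept 3 h at 37 °C in the dark or illuminated 20 min at 480 nm (450–495 nm filter, 3.1 J cm⁻²). Analysed by RP-HPLC on a C18 analytical column with absorbance at 345 nm; retention times recorded. n = 2 independent samples.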

[17] = Photorelease activity in PBS at pH 7.4 assessed as 3-bromo-2-(4-carbamimidoylphenyl)-1H-indole-6-carboxamidine release by measuring time at when peak observed at 50 uM in presence of CT-DNA illuminated with 3.1 J/cm^2 480 nm illumination for 20 mins by RP-HPLC analysis; assay type: functional; how it was run: as §7
[18] = Photorelease activity in PBS at pH 7.4 assessed as wintergreen release at 50 uM in presence of CT-DNA illuminated with 3.1 J/cm^2 480 nm illumination for 20 mins by RP-HPLC analysis; assay type: functional; how it was run: as §7

Activity (Calf thymus DNA [2]): Active | Activity (Calf thymus DNA [3]): Active | Drug uptake [4]: Active | Drug metabolism (MCF7 [5]): Metabolite_Detected | Drug metabolism (MCF7 [6]): Metabolite_Notdetected | Stability [7]: Stable | Stability [8]: Stable | fold change (FC) (Calf thymus DNA [15]): 4
Compound: CC1=CC(C)=[N+]2C1=C(COC(=O)/N=C(\N)c1ccc3c(Br)c(-c4ccc(C(=N)N)cc4)[nH]c3c1)c1c(C)cc(C)n1[B-]2(C)C
Kd (Calf thymus DNA [1]): 6 µM | Activity [9]: Active | Activity (MCF7 [10]): Active | Activity (DNA): Active | CC50 (MCF7 [11]): > 10 µM | CC50 (MCF7 [12]): 0.47 µM | Activity (MCF7 [13]): Active | Activity (MCF7 [14]): Active | Drug metabolism [16]: Metabolite not detected | TIME [17]: 0.533 h | Drug metabolism [18]: Metabolite not detected

— ChEMBL document CHEMBL5150073, “Photocaged DNA-Binding Photosensitizer Enables Photocontrol of Nuclear Entry for Dual-Targeted Photodynamic Therapy” (J Med Chem, 2022)
